Source: PubChem BioAssay
Shown are actives, neighbours in structure and some others; about 1.5% of the full set was active somewhere.
APJ agonist – agonists of human APJ apelin receptor | P35414 | actives 0.11% (n = 330,000) | AID 2520 | activation, % at 20 µM | CHO-K1 APJ PathHunter beta-arrestin, luminescence; 0% DMSO wells, 100% apelin;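 active = activation more than six SD over the plate average, tested at 20 µM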
Target sequence (P35414 whole entry, looked up): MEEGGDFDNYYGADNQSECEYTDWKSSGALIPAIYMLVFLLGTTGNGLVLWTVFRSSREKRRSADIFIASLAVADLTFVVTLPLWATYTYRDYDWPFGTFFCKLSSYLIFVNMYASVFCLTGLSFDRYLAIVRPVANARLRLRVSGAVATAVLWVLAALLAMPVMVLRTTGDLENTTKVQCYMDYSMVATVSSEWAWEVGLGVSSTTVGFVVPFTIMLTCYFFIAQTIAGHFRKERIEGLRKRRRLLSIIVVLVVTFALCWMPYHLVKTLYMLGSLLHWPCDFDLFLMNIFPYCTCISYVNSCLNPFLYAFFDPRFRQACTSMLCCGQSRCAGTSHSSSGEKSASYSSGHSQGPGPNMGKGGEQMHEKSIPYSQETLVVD
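Test system: CHO-K1 APJ beta-arrestin complementation cell line. Amount: cell density 1000 per well. Controls: DMSO negative, 10 nM Apelin-13 positive. Signal: luminescent beta-gal fragment complementation, chemiluminescent substrate. Read-out basis: agonist-driven arrestin binding to APJ. Timing: compound stimulation 90 min at 25 °C, detection 60 min.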
CXCR6 inh – blocks human CXCR6 beta-arrestin recruitment | actives 0.36% (n = 360,000) | CHO-K1 PathHunter CXCR6 beta-arrestin, luminescence | O00574 | inhibition, % at 20 µM | AID 602244; in the data active = inhibition above about 34%, passing the limit was not always enough;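 also: antagonist mode with CXCL16 agonist at 10 nM final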
EBI2 antag – EBI2 (human) antagonism; P32249; EBI2 beta-arrestin recruitment, luminescence, 7a,25-OHC stimulated; inhibition, % at 5 µM; actives 0.81% (n = 360,000); in the data active = inhibition above about 38%;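 also: enzyme fragment complementation signal reports receptor beta-arrestin coupling in cells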
APJ antag – blocks the human apelin receptor APJ. CHO-K1 APJ beta-arrestin complementation, luminescence. P35414. inhibition, % at 20 µM. actives 0.32% (n = 330,000);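 active = inhibition above about 40% at 20 µM, limit read from the data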;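 also: cells challenged with 10 nM apelin-13 agonist together with compound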
CCR6 antag – blocks CCL20-driven beta-arrestin recruitment at human CCR6. P51684. CHO-K1 CCR6 PathHunter beta-arrestin, luminescence, CCL20-stimulated. inhibition, % at 20 µM. actives 0.49% (n = 340,000). AID 493098;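 active = compounds whose inhibition of the agonist-driven luminescence signal at 20 µM reaches about 50%, limit read from the data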;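 also: cells stimulated with CCL20 at 14 nM final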
Target sequence (P51684 whole entry, looked up): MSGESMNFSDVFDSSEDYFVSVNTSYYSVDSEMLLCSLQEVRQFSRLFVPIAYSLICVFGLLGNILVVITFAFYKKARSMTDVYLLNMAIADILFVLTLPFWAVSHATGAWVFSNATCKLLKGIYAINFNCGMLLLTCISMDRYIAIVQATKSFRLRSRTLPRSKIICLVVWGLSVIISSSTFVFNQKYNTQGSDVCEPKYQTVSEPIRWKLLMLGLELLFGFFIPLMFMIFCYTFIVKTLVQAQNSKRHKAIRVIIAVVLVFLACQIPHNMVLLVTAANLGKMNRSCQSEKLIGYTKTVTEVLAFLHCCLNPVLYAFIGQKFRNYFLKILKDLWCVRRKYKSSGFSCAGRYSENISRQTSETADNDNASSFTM
EBI2 antag conf – confirmation of human EBI2 receptor antagonists; shares compounds with EBI2 antag; inhibition, % at 5 µM; AID 651997; actives 29% (n = 2,400); EBI2 beta-arrestin luminescence, 7a,25-OHC antagonism;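 active = inhibition of at least 50%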
EBI2 ag – counter-screen for EBI2 antagonists: EBI2 agonist activity. activation, % at 5 µM. EBI2-expressing cells, agonist mode, luminescence, 60 min; 0% vehicle, 100% 7α,25-dihydroxycholesterol control. shares compounds with EBI2 antag. AID 652000. 2,400 tested, under 10 active;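 active = activation of at least 50%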
bGal counter – inhibits E. coli beta-galactosidase, counter-screen for EBI2 antagonists. inhibition, % at 5 µM. shares compounds with EBI2 antag. actives 1% (n = 2,400). purified beta-galactosidase, luminescent Galacton Star, 15 min;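 active = replicate-average signal at least 3 plate SD below neutral wells, shown as high inhibition, flagging enzyme-inhibiting false positives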;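 also: higher means stronger loss of beta-gal luminescence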
Each line names hits and unclear results; the compound was inactive in the other large screens (follow-up assays come after a bar, where shown).

CC(=O)c1ccc(N2CCN(C(=O)COc3ccc4ccccc4c3)CC2)cc1	none (no result: APJ agonist, APJ antag, CCR6 antag)
S=c1[nH]nc(-c2cc(-c3ccccc3)n[nH]2)n1/N=C/c1c(Cl)cccc1Cl	EBI2 antag 44 | EBI2 antag conf 65 | EBI2 ag inactive | bGal counter inactive
Cc1nc2c(OCc3ccc(Cl)cc3Cl)cccn2c1N(C)Cc1cccs1	EBI2 antag 42 (no result: APJ agonist, APJ antag, CCR6 antag) | EBI2 antag conf inactive | EBI2 ag inactive | bGal counter inactive
Cn1nnc2c[n+](CC(=O)c3ccc4ccccc4c3)cc(Br)c21	EBI2 antag 66 | EBI2 antag conf 67 | EBI2 ag inactive | bGal counter inactive
CCOC(=O)[C@]12CCCC=C1N(Cc1ccco1)C(=O)[C@H](CC(=O)NCc1cccs1)C2	none (no result: APJ agonist, APJ antag, CCR6 antag)
CN1CCN(C(=O)c2ccc(-c3ccccc3)cc2)CC1	none
Cn1nnc2c[n+](CC(=O)c3ccc(Cl)cc3)cc(Br)c21	none
Cc1ccc(S(=O)(=O)N2CCC(C(=O)OCC(=O)N3C(C)CCCC3C)CC2)cc1C (stereo not given)	none (no result: APJ agonist, APJ antag, CCR6 antag)
O=C(/C=C/c1ccc(Cl)cc1)N1CCN(c2ccc(Cl)cc2[N+](=O)[O-])CC1	EBI2 antag 98 | EBI2 antag conf 80 | EBI2 ag inactive | bGal counter inactive
CCN1CCN(C(=O)/C=C/c2ccc(C(C)C)cc2)CC1	EBI2 antag 92.7 | EBI2 antag conf 86.6 | EBI2 ag inactive | bGal counter inactive
CCC(=O)N1CCC1(C)C(=O)Nc1cccc2c1CCCC2 (stereo not given)	none (no result: APJ agonist, APJ antag, CCR6 antag)
CCC(NCc1cccnc1)c1ccc(OC)c(OC)c1 (stereo not given)	none (no result: APJ agonist, APJ antag)
COC(=O)[C@@]12C[C@@H](CC(=O)N3CCOCC3)C(=O)N(Cc3ccco3)C1=CCC(C)(C)C2	none (no result: APJ agonist, CXCR6 inh, APJ antag, CCR6 antag)
CN(C)c1ccc(-c2csc(C(C)(O)c3cccc(F)c3)n2)cc1 (stereo not given)	none (no result: APJ agonist, APJ antag, CCR6 antag)
O=C(/C=C/c1ccccc1Cl)NCCc1ccccc1	none
CN(Cc1ccccc1)C(=O)C(=O)c1ccccc1	none (no result: APJ agonist, CXCR6 inh, APJ antag, CCR6 antag)
Fc1ccc(/C=C\c2nccc3c2[nH]c2ccccc23)cc1	EBI2 antag 49.3 | EBI2 antag conf inactive | EBI2 ag inactive | bGal counter inactive
CC(CCC(=O)NN)C1CCC2C3CCC4CC(O)CCC4(C)C3CCC12C (stereo not given)	none (no result: APJ agonist, APJ antag)
CCOC(=O)C[C@@H]1OC[C@H](C(C)C)N1S(=O)(=O)c1ccc(C)cc1	none (no result: APJ agonist, CXCR6 inh, APJ antag, CCR6 antag)
O=C(c1ccc(N2C(=O)c3ccccc3C2=O)cc1)N1CCN(S(=O)(=O)c2ccccc2F)CC1	none (no result: APJ agonist, APJ antag, CCR6 antag)
CN1CCN(C2=C(Cl)C(=O)c3ccccc3C2=O)CC1	none (no result: APJ agonist, APJ antag)
Cc1ccc(C(C)C)c(OCc2ccc(C(=O)N/N=C/c3ccc(C(=O)O)cc3)cc2)c1	EBI2 antag 40 | EBI2 antag conf inactive | EBI2 ag inactive | bGal counter inactive
N#CCCn1cc(/C=C(\C#N)c2nc3ccccc3s2)c(-c2ccc(F)cc2)n1	EBI2 antag 46 | EBI2 antag conf inactive | EBI2 ag inactive | bGal counter inactive
COCCN1C(=O)CCC1(C)c1nnnn1Cc1ccccc1 (stereo not given)	none (no result: APJ agonist, APJ antag, CCR6 antag)
Cc1ccc(OCC(=O)N2CCN(S(=O)(=O)c3ccccc3[N+](=O)[O-])CC2)cc1	EBI2 antag 84 | EBI2 antag conf 60 | EBI2 ag inactive | bGal counter inactive
COc1ccc(S(=O)(=O)N2CCN(C(=O)COc3ccccc3)CC2)cc1	none
COc1cccc(NC(=O)N(C)C[C@@H]2OCc3cnnn3CCCC(=O)N([C@@H](C)CO)C[C@H]2C)c1	none (no result: APJ agonist, APJ antag, CCR6 antag)
CCOc1ccc(NC(=S)Nc2cccc3ccccc23)cc1	EBI2 antag 56.1 | EBI2 antag conf inactive | EBI2 ag inactive | bGal counter inactive
Cc1ccc(C)c(OCCC(=O)N2CCN(S(=O)(=O)c3cc(F)ccc3F)CC2)c1	EBI2 antag 46.0 | EBI2 antag conf inactive | EBI2 ag inactive | bGal counter inactive
O=C(COc1ccc2ccccc2c1Br)N1CCN(c2ccccn2)CC1	EBI2 antag 52 | EBI2 antag conf inactive | EBI2 ag inactive | bGal counter inactive
COc1ccc(OCc2nc(C#N)c(N3CCN(c4ccc(OC)cc4)CC3)o2)cc1	EBI2 antag 44 | EBI2 antag conf inactive | EBI2 ag inactive | bGal counter inactive
CCCCOCCCNC(=O)C[C@@H]1C[C@@]2(C(=O)OCC)CCCC=C2N(Cc2ccc(Cl)cc2Cl)C1=O	none (no result: APJ agonist, APJ antag, CCR6 antag)
C=CCC1(CC=C)CCCN1C(=O)C1CCC(=O)N(CCc2ccccc2)C1 (stereo not given)	EBI2 antag 46 | EBI2 antag conf inactive | EBI2 ag inactive | bGal counter inactive
CCCCn1c(SCC(=O)NCc2ccco2)nc2ccccc2c1=O	none
O=C(CN1CCN(S(=O)(=O)N2CCCCC2)CC1)Nc1ccc(Cl)c(Cl)c1	none
S=c1[nH]c(-c2ccc(Br)cc2)cn1CCc1ccccc1	EBI2 antag 57 | EBI2 antag conf inactive | EBI2 ag inactive | bGal counter inactive
Cc1ccc(CNC(=O)C2CCC(CNS(=O)(=O)c3cccc4cccnc34)CC2)cc1 (stereo not given)	EBI2 antag 50.3 | EBI2 antag conf inactive | EBI2 ag inactive | bGal counter inactive
Cc1ccc(/C=C\c2nccc3c2[nH]c2ccccc23)cc1	EBI2 antag 74.0 | EBI2 antag conf inactive | EBI2 ag inactive | bGal counter inactive
O=C(CCCN1C(=O)C(=Cc2ccc3c(c2)OCO3)SC1=S)Nc1ccc(C(=O)O)c(O)c1	none (no result: APJ agonist, APJ antag, CCR6 antag)
CCOc1ccc(NC(=O)CSc2ccc3nnc(-c4ccccn4)n3n2)cc1	none
COc1ccc(-c2cc(C(=O)NCc3ccc(F)cc3)[nH]n2)c(C)c1	none (no result: APJ agonist, APJ antag, CCR6 antag)
CC(=O)c1ccc2c(c1)N(Cc1ccccc1)C(=O)C(C)S2 (stereo not given)	none (no result: APJ agonist, APJ antag, CCR6 antag)
COc1ccc(C(C(=O)Nc2ccc(F)cc2)N2CCN(c3cccc(C(F)(F)F)n3)CC2)cc1 (stereo not given)	none (no result: APJ agonist, CXCR6 inh, APJ antag, CCR6 antag)
O=C(/C=C/c1cccs1)N1CCN(c2ccccc2F)CC1	EBI2 antag 50 | EBI2 antag conf 52 | EBI2 ag inactive | bGal counter inactive
Cc1ccc(C)c(Oc2cc(NC(=O)CCCn3nc(C)c([N+](=O)[O-])c3C)cc([N+](=O)[O-])c2)c1	EBI2 antag 44.3 | EBI2 antag conf inactive | EBI2 ag inactive | bGal counter inactive
CCOC(=O)N1CCN(C(=O)c2cc(-c3ccc(F)cc3)[nH]c2C)CC1	EBI2 antag 89 | EBI2 antag conf 86 | EBI2 ag inactive | bGal counter inactive
